Values after ≈ are worked out from the molar mass of the structure shown.
Legend:
MAO-B = molecular target: T1, MAO-B (Rattus norvegicus, UniProt P19643); experiment: Inhibition of MAO-B in rat forebrain using [14C]PEA as substrate at 30 uM incubated for 20 mins prior to substrate addition measured after 10 mins by liquid scintillation counting analysis relative to control; format: tissue-based; settings: probe [14C]PEA
T1 sequence (P19643 whole entry): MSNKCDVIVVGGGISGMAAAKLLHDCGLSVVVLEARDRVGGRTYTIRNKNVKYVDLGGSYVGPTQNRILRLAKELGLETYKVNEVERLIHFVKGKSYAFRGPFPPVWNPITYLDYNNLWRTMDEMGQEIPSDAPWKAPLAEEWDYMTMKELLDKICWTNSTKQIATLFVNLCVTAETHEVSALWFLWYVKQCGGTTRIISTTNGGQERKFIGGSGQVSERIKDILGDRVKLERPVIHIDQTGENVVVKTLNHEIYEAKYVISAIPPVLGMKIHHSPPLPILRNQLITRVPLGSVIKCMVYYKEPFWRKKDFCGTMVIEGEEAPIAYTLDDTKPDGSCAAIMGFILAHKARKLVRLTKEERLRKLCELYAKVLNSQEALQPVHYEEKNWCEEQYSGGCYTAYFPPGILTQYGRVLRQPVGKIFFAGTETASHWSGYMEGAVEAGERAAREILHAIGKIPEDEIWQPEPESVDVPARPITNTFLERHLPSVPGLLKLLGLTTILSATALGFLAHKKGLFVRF

MAO-A = molecular target: T2, MAO-A (Rattus norvegicus, UniProt P21396); experiment: Inhibition of MAO-A in rat forebrain using [14C]5-HT as substrate at 30 uM incubated for 20 mins prior to substrate addition measured after 5 mins by liquid scintillation counting analysis relative to control; format: tissue-based; settings: probe [14C]5-HT
T2 sequence (P21396 whole entry): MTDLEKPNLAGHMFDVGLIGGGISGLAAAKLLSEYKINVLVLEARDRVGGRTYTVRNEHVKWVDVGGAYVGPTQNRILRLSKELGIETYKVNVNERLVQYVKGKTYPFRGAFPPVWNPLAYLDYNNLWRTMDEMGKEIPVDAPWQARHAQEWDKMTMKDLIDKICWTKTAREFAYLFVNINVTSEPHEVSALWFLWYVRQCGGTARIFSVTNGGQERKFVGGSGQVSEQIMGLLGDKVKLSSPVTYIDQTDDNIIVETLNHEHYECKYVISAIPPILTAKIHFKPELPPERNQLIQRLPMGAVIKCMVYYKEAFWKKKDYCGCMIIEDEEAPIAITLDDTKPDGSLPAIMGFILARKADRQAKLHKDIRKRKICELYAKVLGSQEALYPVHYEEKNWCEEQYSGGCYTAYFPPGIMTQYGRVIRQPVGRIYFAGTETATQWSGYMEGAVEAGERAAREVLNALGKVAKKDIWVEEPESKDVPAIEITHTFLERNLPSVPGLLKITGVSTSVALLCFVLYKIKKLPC

Cytochrome P450 2D6 = Cytochrome P450 2D6 (Homo sapiens, UniProt P10635); experiment: Inhibition of human CYP2D6 assessed as dextromethorphan O-demethylation after 20 mins by LC/MS/MS analysis; format: ADME
Sequence of Cytochrome P450 2D6 (P10635 whole entry): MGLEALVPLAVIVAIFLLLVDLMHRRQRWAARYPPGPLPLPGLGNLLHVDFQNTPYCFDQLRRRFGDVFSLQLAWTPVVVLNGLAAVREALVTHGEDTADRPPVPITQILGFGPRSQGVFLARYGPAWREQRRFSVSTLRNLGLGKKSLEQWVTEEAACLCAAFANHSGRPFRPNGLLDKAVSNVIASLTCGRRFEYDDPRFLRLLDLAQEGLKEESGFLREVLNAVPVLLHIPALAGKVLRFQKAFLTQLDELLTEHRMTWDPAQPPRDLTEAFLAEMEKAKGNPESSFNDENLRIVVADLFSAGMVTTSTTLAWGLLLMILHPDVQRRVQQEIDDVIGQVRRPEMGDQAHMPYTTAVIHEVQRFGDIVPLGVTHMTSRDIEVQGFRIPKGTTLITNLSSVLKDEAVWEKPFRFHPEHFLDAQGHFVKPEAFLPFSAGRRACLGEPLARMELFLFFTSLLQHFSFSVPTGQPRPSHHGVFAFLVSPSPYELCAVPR
How it was run: (§1)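 Human liver microsomes (0.2 mg protein/mL) with 1 mM NADPH in 50 mM HEPES pH 7.4, 10 mM MgCl2, 0.1 mM EDTA. After centrifugation, supernatant metabolite measured by LC/MS/MS. Standard curve from authentic metabolite cocktail added to unincubated reaction mix.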

Cytochrome P450 2C9 = Cytochrome P450 2C9 (Homo sapiens, UniProt P11712); experiment: Inhibition of human CYP2C9 assessed as tolbutamide hydroxylation after 20 mins by LC/MS/MS analysis; format: ADME; how it was run: as §1
Sequence of Cytochrome P450 2C9 (P11712 whole entry): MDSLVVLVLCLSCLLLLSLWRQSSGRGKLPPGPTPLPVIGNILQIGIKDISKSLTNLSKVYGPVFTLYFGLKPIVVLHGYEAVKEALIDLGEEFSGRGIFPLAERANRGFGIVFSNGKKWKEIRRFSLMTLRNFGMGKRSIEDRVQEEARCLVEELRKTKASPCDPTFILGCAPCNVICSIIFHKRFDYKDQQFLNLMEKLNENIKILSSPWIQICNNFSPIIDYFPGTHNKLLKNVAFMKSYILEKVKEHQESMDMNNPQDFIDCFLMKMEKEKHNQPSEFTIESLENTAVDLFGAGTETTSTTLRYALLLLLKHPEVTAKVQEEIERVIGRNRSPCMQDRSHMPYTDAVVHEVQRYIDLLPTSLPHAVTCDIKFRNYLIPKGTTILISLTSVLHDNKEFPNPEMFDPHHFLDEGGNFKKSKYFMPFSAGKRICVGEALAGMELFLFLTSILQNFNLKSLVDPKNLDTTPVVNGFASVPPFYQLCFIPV

Staphylococcus aureus [1] = experiment: Antibacterial activity against methicillin-resistant Staphylococcus aureus SR3637 infected in JCL/ICR mouse systemic infection model assessed as mortality administered as po measured over 7 days; format: functional; settings: 168 h
How it was run: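 Five-week-old male JCL/ICR mice (20–25 g), five per group. Infected intraperitoneally with 0.5 or 1.0 mL bacterial suspension (about 100× LD50). Oral dosing 1 h post-infection. Mortality followed 7 days; ED50 with 95% confidence limits by logit method.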

Staphylococcus aureus [2] = experiment: Antibacterial activity against methicillin-resistant Staphylococcus aureus SR3637 infected in JCL/ICR mouse systemic infection model assessed as mortality administered as iv measured over 7 days; format: functional; settings: 168 h
How it was run: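 Five-week-old male JCL/ICR mice (20–25 g), five per group. Infected intraperitoneally with 0.5 or 1.0 mL bacterial suspension (about 100× LD50). Intravenous dosing 1 h post-infection. Mortality followed 7 days; ED50 with 95% confidence limits by logit method.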

Staphylococcus aureus [3] = experiment: Antibacterial activity against methicillin-resistant Staphylococcus aureus SR3637 assessed as growth inhibition by CLSI broth microdilution method; format: functional
How it was run: (§2)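 MIC by CLSI broth microdilution in cation-adjusted Mueller-Hinton broth. Lowest concentration inhibiting growth taken as MIC.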

Haemophilus influenzae [4] = experiment: Ratio of eperezolid MIC to compound MIC for Haemophilus influenzae SR27914 clinical isolate; format: functional
Streptococcus pneumoniae [5] = experiment: Ratio of eperezolid MIC to compound MIC for Streptococcus pneumoniae SR26207 clinical isolate; format: functional
Moraxella catarrhalis [6] = experiment: Ratio of eperezolid MIC to compound MIC for Moraxella catarrhalis SR26840 clinical isolate; format: functional
Enterococcus faecalis [7] = experiment: Ratio of eperezolid MIC to compound MIC for Enterococcus faecalis SR1004 clinical isolate; format: functional
Staphylococcus aureus [8] = experiment: Ratio of eperezolid MIC to compound MIC for Staphylococcus aureus Smith; format: functional
Staphylococcus aureus [9] = experiment: Ratio of eperezolid MIC to compound MIC for Staphylococcus aureus SR20549 clinical isolate; format: functional
Moraxella catarrhalis [10] = experiment: Ratio of linezolid MIC to compound MIC for Moraxella catarrhalis SR26840 clinical isolate; format: functional
Streptococcus pneumoniae [11] = experiment: Ratio of linezolid MIC to compound MIC for Streptococcus pneumoniae SR26207 clinical isolate; format: functional
Haemophilus influenzae [12] = experiment: Ratio of linezolid MIC to compound MIC for Haemophilus influenzae SR27914 clinical isolate; format: functional
Enterococcus faecium [13] = experiment: Ratio of linezolid MIC to compound MIC for Enterococcus faecium SR7940 clinical isolate; format: functional
Staphylococcus aureus [14] = experiment: Ratio of linezolid MIC to compound MIC for Staphylococcus aureus SR20549 clinical isolate; format: functional
Haemophilus influenzae [15] = experiment: Antibacterial activity against Haemophilus influenzae SR27914 clinical isolate assessed as growth inhibition by CLSI broth microdilution method; format: functional
How it was run: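 MIC by CLSI broth microdilution using Haemophilus test medium.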

Streptococcus pneumoniae [16] = experiment: Antibacterial activity against Streptococcus pneumoniae SR26207 clinical isolate assessed as growth inhibition by CLSI broth microdilution method; format: functional
How it was run: (§3)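 MIC by CLSI broth microdilution in cation-adjusted Mueller-Hinton broth; S. pneumoniae medium supplemented with 5% lysed horse blood.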

Enterococcus faecium [17] = experiment: Antibacterial activity against Enterococcus faecium SR7940 clinical isolate assessed as growth inhibition by CLSI broth microdilution method; format: functional; how it was run: as §3
Enterococcus faecalis [18] = experiment: Antibacterial activity against Enterococcus faecalis SR1004 clinical isolate assessed as growth inhibition by CLSI broth microdilution method; format: functional; how it was run: as §3
Staphylococcus aureus [19] = experiment: Antibacterial activity against linezolid-resistant Staphylococcus aureus NRS271 assessed as growth inhibition by CLSI broth microdilution method; format: functional; how it was run: as §2
Staphylococcus aureus [20] = experiment: Antibacterial activity against Staphylococcus aureus Smith assessed as growth inhibition by CLSI broth microdilution method; format: functional; how it was run: as §3

| SMILES | inhibition at 10 min, 30 µM (MAO-B) [%] | inhibition at 5 min, 30 µM (MAO-A) [%] | IC50 (Cytochrome P450 2D6) [µM] | IC50 (Cytochrome P450 2C9) [µM] | ED50 (Staphylococcus aureus [1]) [mg/kg] | ED50 (Staphylococcus aureus [2]) [mg/kg] | MIC (Staphylococcus aureus [3]) [µg/mL] | Ratio (Haemophilus influenzae [4]) | Ratio (Streptococcus pneumoniae [5]) | Ratio (Moraxella catarrhalis [6]) | Ratio (Enterococcus faecalis [7]) | Ratio (Staphylococcus aureus [8]) | Ratio (Staphylococcus aureus [9]) | Ratio (Moraxella catarrhalis [10]) | Ratio (Streptococcus pneumoniae [11]) | Ratio (Haemophilus influenzae [12]) | Ratio (Enterococcus faecium [13]) | Ratio (Staphylococcus aureus [14]) | MIC (Haemophilus influenzae [15]) [µg/mL] | MIC (Streptococcus pneumoniae [16]) [µg/mL] | further results |
| --- | --- | --- | --- | --- | --- | --- | --- | --- | --- | --- | --- | --- | --- | --- | --- | --- | --- | --- | --- | --- | --- |
| COC(=S)NC[C@H]1CN(c2ccc(N3CCNN(C(=O)CO)CC3)c(F)c2)C(=O)O1 | 10.1 | 48.2 | > 20 | > 20 | 1.05 | 0.94 | 0.25 (≈ 0.566 µM) | 4 | 4 | 4 | 4 | 4 | 4 | 4 | 4 | 4 | 4 | 4 | 4 (≈ 9.06 µM) | 0.125 (≈ 0.283 µM) | MIC (Enterococcus faecium [17]): 0.25 µg/mL (≈ 0.566 µM); MIC (Enterococcus faecalis [18]): 0.5 µg/mL (≈ 1.13 µM); MIC (Staphylococcus aureus [19]): 2 µg/mL (≈ 4.53 µM); MIC (Staphylococcus aureus [20]): 0.25 µg/mL (≈ 0.566 µM) |
| COC(=S)NC[C@H]1CN(c2cc(F)c(N3CCNN(C(=O)CO)CC3)c(F)c2)C(=O)O1 | 10.6 | 12.4 | > 20 | > 20 | 2.07 | 0.77 | 0.25 (≈ 0.544 µM) | 4 | 4 | 4 | 4 | 4 | 4 | 4 | 4 | 4 | 4 | 4 | 4 (≈ 8.71 µM) | ≤ 0.063 | MIC (Enterococcus faecium [17]): 0.25 µg/mL (≈ 0.544 µM); MIC (Enterococcus faecalis [18]): 0.25 µg/mL (≈ 0.544 µM); MIC (Staphylococcus aureus [19]): 2 µg/mL (≈ 4.35 µM); MIC (Staphylococcus aureus [20]): 0.25 µg/mL (≈ 0.544 µM) |

— ChEMBL document CHEMBL2375276, “Antibacterial oxazolidinone analogues having a N-hydroxyacetyl-substituted seven-membered [1,2,5]triazepane or [1,2,5]oxadiazepane C-ring unit” (Eur J Med Chem, 2013)
